The subject of data set [1] is ptc>dRet^M955T flies. The experiment in a line: rescue-from-lethality assay in ptc>dRet^M955T flies. In kind it is in vivo, Drosophila. The following applies: drug food, 25°C; for rescue of ptc>dRet^M955T flies to adulthood (% viability): optimal dose. In a few lines:
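ptc-gal4,UAS-GFP;UAS-dRetM955T/SM5tub-gal80-TM6B flies were crossed with w−. Embryos were raised for 13 days at 25°C on semi-defined medium carrying compound added from DMSO, 0.1% final. Flies were randomised. % viability = empty pupal cases ÷ total pupal cases. The assay was repeated twice.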

The subject of data set [2] is ptc>dRet^M955T flies with or without kinase heterozygous mutations. The class given is in vivo, Drosophila. Particulars: 23°C.
Data set [3] has as its system dRet^M955T-expressing wing cells. Put plainly: in vivo cell migration assay in developing wing discs. The arrangement: species or system Drosophila. Particulars: for EMT and migration/invasion of dRet^M955T-expressing wing cells: ptc>dRet^M955T wing discs; for effect of reduced Lk6 on suppression of ptc>dRet^M955T cell migration: ptc>dRet^M955T,Lk6^−/+ wing discs, 1 400 µM, 4 200 µM, 9 100 µM, 10 100 µM. An outline of the steps: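 Third-instar larvae were dissected to collect developing wing discs. Discs were fixed in 4% paraformaldehyde in PBS and whole-mounted. GFP-labelled dRetM955T-expressing cells were examined by confocal microscopy. Phospho-Src was immunostained with rabbit anti-Src(pY418).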

For data set [4], the system named is 765>dRet^M955T flies. The experiment in a line: wing venation assay. In kind it is in vivo, Drosophila. An outline of the steps:
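UAS-dRetM955T;765-gal4/SM5tub-gal80-TM6B flies were crossed with w– or Lk6−/+ to give 765>dRetM955T or 765>dRetM955T,Lk6−/+ progeny. Progeny were reared for 13 days at 25°C on medium with or without compound (0.1% final DMSO). Adult wings were scored blind for abnormal venation. The assay was repeated twice.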

Data set [5] deals with non-oncogenic w^− flies. The experiment in a line: whole body toxicity in control, non-transformed flies. In kind it is in vivo, Drosophila. Particulars: fed to control.
The target in data set [6] is MKNK1 (Homo sapiens, UniProt Q9BUB5). Put plainly: Kd measurement. In kind it is binding. In a few lines:
(§1)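 Competition binding assay: kinases expressed on phage and captured on beads through immobilised active-site-directed ligands. Test compound is premixed with kinase and scored for its ability to compete for the immobilised ligand. An 11-point series, 30,000 to 0.5 nM in 3-fold dilutions, is used for each compound–kinase pair. Kd is fitted by the Hill equation with slope fixed at -1 and averaged over two replicates.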

The target in data set [7] is BRAF (Homo sapiens, UniProt P15056). The experiment in a line: Kd measurement. The class given is binding. Particulars: cell-free in vitro. An outline of the steps:
as §1

Data set [8] concerns TT human MTC cells. The experiment in a line: soft agar colony formation assay. In kind it is cell-based. The following applies: three weeks, compared with sorafenib and 4. In a few lines: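 TT cells were cultured in 0.3% agar with or without test compound for three weeks. Colony formation efficiency = number of growing colonies ÷ cells seeded. The assay was repeated twice.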

Data set [9] addresses RET (Homo sapiens, UniProt P07949). Put plainly: Kd measurement. The class given is binding. An outline of the steps: as §1
The subject of data set [10] is BRAF in HCT-116 and LOVO cells. The experiment in a line: RAF transactivation assay in human cancer cell lines. In kind it is cell-based. The following applies: two cancer cell lines (HCT-116, LOVO), 1 hour. In a few lines:
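HCT-116 cells are kept in DMEM and LOVO cells in DMEM/F12, each with 10% FBS, 2 mM glutamine and antibiotics. Cells are seeded, then treated with test compound for 1 hour after 24 hours. Lysates are BCA-normalised, run on 4–15% gradient SDS-PAGE and immunoblotted for pMEK, pERK1/2 and total MEK.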

Data set [11] deals with TT human MTC cells. The experiment in a line: signaling pathway activity analysis. In kind it is cell-based. Particulars: 1 µM, 1 hour. In a few lines:
(§2)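 MZ-CRC-1 or TT medullary thyroid carcinoma cells were exposed for 1 hour to vehicle (0.1% DMSO) or 1 µM test compound. Cells were harvested and immunoblotted for pMEK, total MEK, pERK1/2, total ERK1/2 and pS6.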

The test system of data set [12] is MZ-CRC-1 human MTC cells. Put plainly: signaling pathway activity analysis. The class given is cell-based. The following applies: MZ-CRC-1 cells, 1 µM, 1 hour. In a few lines: as §2
Data set [13] is described as follows: toleration assay. The class given is in vivo, mouse. In a few lines: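 Five female athymic nude mice (6 weeks) received escalating oral doses from 0.1 mg/kg/day up to 160 mg/kg/day.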
Data set [14] in a line: pharmacokinetics assay in mice. In kind it is in vivo, mouse. An outline of the steps: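 Male ICR mice (6 weeks) received a single oral dose of 20 mg/kg. Plasma drug concentrations were measured at 0.25, 0.5, 1, 2, 4, 8, 10 and 24 h after dosing.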
Data set [15] concerns TT cells. Put plainly: TT cell xenograft assay in nude mice. In kind it is in vivo, mouse. An outline of the steps: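 Forty female nude mice (6 weeks) received subcutaneous TT cells. At ~120 mm3 tumour volume they were randomised into four arms. Each arm was dosed orally five days per week with vehicle or 10 mg/kg/day compound. Vehicle: Cremophor EL/ethanol (1:1) diluted 4-fold with water.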

[16] abbreviates: higher doses that rescued ptc>dRet^M955T viability.
Where [17] appears, read: low dose, 10 µM final food concentration, 765>dRet^M955T larvae.

Where “and” joins values, the source holds several entries; their conditions need not be identical. Equal entries are not always repeated. Entries after “also recorded” stand apart in the source; their conditions may differ.

Sequence of MKNK1 (Q9BUB5 whole entry): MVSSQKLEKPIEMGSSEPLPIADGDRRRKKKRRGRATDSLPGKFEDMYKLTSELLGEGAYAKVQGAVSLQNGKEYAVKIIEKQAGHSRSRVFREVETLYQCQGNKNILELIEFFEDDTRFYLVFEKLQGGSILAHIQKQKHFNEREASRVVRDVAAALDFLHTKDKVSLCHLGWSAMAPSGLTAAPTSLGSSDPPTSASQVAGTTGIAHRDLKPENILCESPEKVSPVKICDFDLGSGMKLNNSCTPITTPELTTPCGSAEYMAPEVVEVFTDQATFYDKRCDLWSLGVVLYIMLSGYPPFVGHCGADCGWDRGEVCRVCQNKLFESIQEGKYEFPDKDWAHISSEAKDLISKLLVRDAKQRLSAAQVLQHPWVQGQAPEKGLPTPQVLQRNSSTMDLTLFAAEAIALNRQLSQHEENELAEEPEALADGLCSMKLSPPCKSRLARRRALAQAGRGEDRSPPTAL
Sequence of BRAF (P15056 whole entry): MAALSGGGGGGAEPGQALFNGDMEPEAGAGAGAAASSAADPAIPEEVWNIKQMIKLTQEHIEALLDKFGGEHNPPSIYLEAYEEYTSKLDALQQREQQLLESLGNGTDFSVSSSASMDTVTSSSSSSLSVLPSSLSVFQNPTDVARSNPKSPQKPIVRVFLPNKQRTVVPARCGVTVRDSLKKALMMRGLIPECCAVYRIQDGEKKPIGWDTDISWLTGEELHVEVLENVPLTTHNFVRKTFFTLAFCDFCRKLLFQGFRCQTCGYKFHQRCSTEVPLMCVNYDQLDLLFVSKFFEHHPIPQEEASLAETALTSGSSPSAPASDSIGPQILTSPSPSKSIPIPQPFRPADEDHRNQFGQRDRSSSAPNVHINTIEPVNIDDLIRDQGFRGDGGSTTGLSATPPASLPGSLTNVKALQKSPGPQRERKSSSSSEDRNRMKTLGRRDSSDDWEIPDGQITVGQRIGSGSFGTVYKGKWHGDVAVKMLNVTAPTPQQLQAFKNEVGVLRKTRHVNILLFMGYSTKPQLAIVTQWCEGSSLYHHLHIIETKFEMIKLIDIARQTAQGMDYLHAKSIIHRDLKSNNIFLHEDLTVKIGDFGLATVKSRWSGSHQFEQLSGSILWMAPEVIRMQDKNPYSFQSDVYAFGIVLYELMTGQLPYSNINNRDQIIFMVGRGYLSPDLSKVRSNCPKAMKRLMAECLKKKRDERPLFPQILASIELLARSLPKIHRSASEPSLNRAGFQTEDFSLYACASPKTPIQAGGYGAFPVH
Sequence of RET (P07949 29-1114): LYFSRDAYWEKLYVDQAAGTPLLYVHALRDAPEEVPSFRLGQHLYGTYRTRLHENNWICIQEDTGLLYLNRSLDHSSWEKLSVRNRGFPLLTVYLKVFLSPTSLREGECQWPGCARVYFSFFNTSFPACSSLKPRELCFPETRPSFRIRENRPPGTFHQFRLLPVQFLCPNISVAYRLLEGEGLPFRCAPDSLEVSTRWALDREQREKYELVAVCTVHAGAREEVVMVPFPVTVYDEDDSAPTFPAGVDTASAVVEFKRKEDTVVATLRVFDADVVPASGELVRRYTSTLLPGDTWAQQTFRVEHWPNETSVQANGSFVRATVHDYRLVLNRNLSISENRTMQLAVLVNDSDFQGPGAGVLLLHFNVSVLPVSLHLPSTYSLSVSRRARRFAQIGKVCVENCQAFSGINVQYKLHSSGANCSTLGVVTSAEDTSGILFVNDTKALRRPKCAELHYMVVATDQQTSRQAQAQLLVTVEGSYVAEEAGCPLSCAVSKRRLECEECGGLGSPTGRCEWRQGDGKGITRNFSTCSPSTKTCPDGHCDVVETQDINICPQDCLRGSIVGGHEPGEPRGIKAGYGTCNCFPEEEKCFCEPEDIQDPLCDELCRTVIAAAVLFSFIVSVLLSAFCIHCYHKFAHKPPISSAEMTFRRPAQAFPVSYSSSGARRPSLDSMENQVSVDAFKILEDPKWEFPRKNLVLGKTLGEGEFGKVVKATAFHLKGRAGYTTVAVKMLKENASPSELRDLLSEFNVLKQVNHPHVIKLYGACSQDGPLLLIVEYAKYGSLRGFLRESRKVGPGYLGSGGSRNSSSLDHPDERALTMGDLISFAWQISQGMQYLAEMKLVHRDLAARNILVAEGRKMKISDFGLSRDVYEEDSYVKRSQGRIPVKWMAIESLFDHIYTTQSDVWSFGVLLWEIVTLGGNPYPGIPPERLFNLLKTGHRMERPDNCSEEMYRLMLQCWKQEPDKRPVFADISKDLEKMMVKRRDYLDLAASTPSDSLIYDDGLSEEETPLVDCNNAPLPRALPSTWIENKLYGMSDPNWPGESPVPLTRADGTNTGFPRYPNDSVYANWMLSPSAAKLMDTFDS

Take `CNC(=O)c1cc(Oc2ccc(NC(=O)Nc3cccc(C(F)(F)F)c3)cc2)ccn1` [LS1-11-2, N-methyl-4-(4-(3-(3-(trifluoromethyl)phenyl)ureido)phenoxy)picolinamide]: in data set [1], the “rescue of ptc>dRet^M955T viability, in words” value (“rescue … in words” below) is “reduced survival”.
`CNC(=O)c1cc(Oc2ccc(NC(=O)Nc3cc(C(F)(F)F)ccc3F)cc2)ccn1` [compound 4, 4-(4-(3-(2-fluoro-5-(trifluoromethyl)phenyl)ureido)phenoxy)-N-methylpicolinamide]: the “rescue … in words” value in [1] (listed as LS1-15) is given as “more effective than sorafenib”. For the same molecule, in data set [2] (kinase-proficient control flies), the “viability of ptc>dRet^M955T flies” value was ~ 50% and 50%. Also, in [2] (one functional allele of Lk6 removed), the “survival to adulthood of ptc>dRet^M955T,Lk6^−/+ flies” value was found to be 0%. In addition, the “viability of ptc>dRet^M955T,phl^−/+ flies” value in [2] (phl (RAF ortholog) heterozygous) turned out to be 96%. Further, in data set [3], the “EMT and migration/invasion of dRet^M955T-expressing wing cells” value (shortened to “EMT and migration/invasion”) was “as effective as sorafenib in suppressing EMT and invasion”; the “effect of reduced Lk6 on suppression of ptc>dRet^M955T cell migration” value (shortened to “effect of reduced Lk6”) is “reversed suppression”. The ectopic wing venation result in [4] (setting [16]) is “did not promote ectopic wing venation”. Further, in [4] (setting [17]), the ectopic wing venation result is recorded as “stimulated significant excess wing vein material”.
Turning to `CNC(=O)c1cc(Oc2ccc(NC(=O)Nc3cc(C(F)(F)F)ccc3F)c(F)c2)ccn1` [compound 5, 4-(3-fluoro-4-(3-(2-fluoro-5-(trifluoromethyl)phenyl)ureido)phenoxy)-N-methylpicolinamide], the “rescue … in words” value in data set [1] is “more effective than sorafenib”. For the same molecule, the “EMT and migration/invasion” value in data set [3] was “as effective as sorafenib in suppressing EMT and invasion”.
For the molecule `CNC(=O)c1cc(Oc2ccc(NC(=O)c3ccc(Cl)c(C(F)(F)F)c3)cc2)ccn1` [compound 6, 4-(4-(4-chloro-3-(trifluoromethyl)benzamido)phenoxy)-N-methylpicolinamide], the whole body toxicity entry in [5] is “toxic”. For the same molecule, the “EMT and migration/invasion” value in data set [3] is reported as “enhanced cell migration”.
Regarding `CNC(=O)c1cc(Oc2ccc(NC(=O)Nc3cc(C(F)F)ccc3F)cc2)ccn1` [compound 7, 4-(4-(3-(5-(difluoromethyl)-2-fluorophenyl)ureido)phenoxy)-N-methylpicolinamide], the “rescue … in words” value in data set [1] is “reduced rescue”; in data set [1] (listed as APS4-54), “poor whole animal activity”.
With `CNC(=O)c1cc(Oc2ccc(NC(=O)Nc3cc(C)ccc3F)cc2)ccn1` [compound 8, 4-(4-(3-(2-fluoro-5-methylphenyl)ureido)phenoxy)-N-methylpicolinamide], the “rescue … in words” value in data set [1] is reported as “reduced rescue”; in data set [1] (listed as APS4-35-1) it was “poor whole animal activity”.
As to `CNC(=O)c1cc(Oc2ccc(NC(=O)Nc3cc(C(F)(F)C(F)(F)F)ccc3F)cc2)ccn1` [compound 9, 4-(4-(3-(2-fluoro-5-(perfluoroethyl)phenyl)ureido)phenoxy)-N-methylpicolinamide], the “rescue … in words” value in data set [1] is recorded as “strongly improved”. Besides, in [3], the “effect of reduced Lk6” value was “not affected”. The “in vitro MKNK1 binding relative to sorafenib” value in data set [6] was “significantly reduced”. The “BRAF binding compared to sorafenib and 4” value in data set [7] was “reduced BRAF binding”. The ectopic wing venation entry in data set [4] (at any dose) is on record as “failed to promote ectopic wing venation”. Moreover, in data set [8], the “colony formation of TT cells in soft agar” value is on record as “strongly suppressed”.
For `CNC(=O)c1cc(Oc2ccc(NC(=O)Nc3cc(C(F)(C(F)(F)F)C(F)(F)F)ccc3F)cc2)ccn1` [compound 10, 4-(4-(3-(2-fluoro-5-(perfluoropropan-2-yl)phenyl)ureido)phenoxy)-N-methylpicolinamide], in data set [1], the “rescue … in words” value was “strongly improved” and the “rescue of ptc>dRet^M955T flies to adulthood (% viability)” value turned out to be 84%. Further, the “effect of reduced Lk6” value in data set [3] is “not affected”. Besides, in [6], the “in vitro MKNK1 binding relative to sorafenib” value is “only a small decrease”. In addition, in [7], the “BRAF binding compared to sorafenib and 4” value was “reduced BRAF binding”. The “RET binding relative to sorafenib” value in data set [9] is reported as “weaker RET binding”. The ectopic wing venation entry in data set [4] (at any dose) is reported as “failed to promote ectopic wing venation”. In [10], the “drug concentration required to transactivate BRAF relative to sorafenib” value is listed as ~ 30 fold. Further, the RAS pathway signaling result in [11] is listed as “strongly inhibited”. Besides, the RAS pathway signaling result in [12] is given as “strongly inhibited”. Moreover, in data set [8], the “colony formation of TT cells in soft agar” value was “strongly suppressed”. Besides, the “signs of clinical distress (weight loss, discharges, morbidity)” value in [13] (female athymic nude mice, oral dose escalated from 0.1 up to 160 mg/kg/day) was “no such signs were observed”. Also, in data set [13] (single oral dose of 160 mg/kg), the “toxic effects after oral dosing” value is listed as “did not cause detectable toxic effects”. For the same molecule, the “treatment-related clinical signs following dosing” value in data set [14] (20 mg/kg orally, male ICR mice) is given as “No treatment-related clinical signs were observed”. In addition, the “concentration in blood plasma” value in data set [14] (20 mg/kg p.o., male ICR mice) is “approximately 10 µM”. Besides, the half-life (usually the time needed for the level to fall by half in the phase considered) in data set [14] (male, ICR, mouse, plasma, po, 20 mg/kg) is 336 min. The “partial or complete responses, share of dosed mice” value in data set [15] (10 mg/kg/day p.o. five days per week, day 30, female nude mice) stood at 75%. For the same molecule, in data set [15] (10 mg/kg/day p.o. five days per week, subcutaneous xenograft, nude mice), the “growth of established TT tumors” value was “far more potently than sorafenib or cabozantinib”. The “body weight of dosed mice” value in data set [15] (10 mg/kg/day p.o., after 30 days) is “no effect; also recorded: did not affect body weight”.
For `CNC(=O)c1cc(Oc2ccc(NC(=O)Nc3ccc(Cl)c(C(F)(F)F)c3)c(F)c2)ccn1` [regorafenib, 4-(4-(3-(4-chloro-3-(trifluoromethyl)phenyl)ureido)-3-fluorophenoxy)-N-methylpicolinamide, reference compound], in [1], the “rescue … in words” value is listed as “only moderate”.
As for `CC(=O)Nc1cccc(-n2c(=O)n(C3CC3)c(=O)c3c(Nc4ccc(I)cc4F)n(C)c(=O)c(C)c32)c1` [trametinib, reference compound], the “rescue … in words” value in data set [1] is on record as “only moderate”. Besides, in data set [4] (1 µM, 765>dRet^M955T adults), the ectopic wing venation result is on record as “strongly suppressed ectopic venation”. In addition, the “wing defects (enhanced wing venation, poor wing structure)” value in data set [4] (765>dRet^M955T,Lk6^−/+ flies) is recorded as “suppressed”.
For “N-methyl-4-(4-(3-(3-(trifluoromethyl)phenyl)ureido)phenoxy)picolinamide [sorafenib, reference compound]”, in data set [1], the “rescue … in words” value is on record as “only moderate”; the “rescue of ptc>dRet^M955T flies to adulthood (% viability)” value was ~ 5% and 5%. Moreover, in data set [3], the “EMT and migration/invasion” value was “suppressed both EMT and migration”; the “effect of reduced Lk6” value is “reversed suppression”. In [4] (setting [16]), the ectopic wing venation entry is recorded as “did not promote ectopic wing venation”. In addition, the ectopic wing venation entry in [4] (setting [17]) is “stimulated significant excess wing vein material”.

The values are drawn from PMC5931369 (Nature chemical biology, 2018).
